# Test results: ChEMBL document CHEMBL1128460, “Design, synthesis, and structure-activity relationships of a new series of alpha-adrenergic agonists: spiro[(1,3-diazacyclopent-1-ene)-5,2'-(1',2',3',4'- tetrahydronaphthalene)]” (J Med Chem, 1995)
# How the values were obtained:
# [1] = Ratio of C20 obtained in the absence or presence of [C20 ( 0.1 mg of prazosin ) / C20 (control)]; format: functional
# Procedure, shortened: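 Pithed rats pretreated with tertatolol (100 mg/kg), then 10 min later with prazosin (100 µg/kg). Cumulative iv agonist doses given another 10 min later at 20 s intervals. Arterial pressure recorded, C20 (dose giving +20 mmHg) determined. Ratio calculated as C20(prazosin)/C20(control); 3–6 determinations.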
# Canis familiaris [2] = organism: Canis familiaris; assay: Maximal contractile response obtained with the agonist (expressed as a percentage of the maximal contraction to phenylephrine in the dog femoral artery); format: functional, Canis lupus familiaris
# Procedure, shortened: (§1)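 Vessel segments from mongrel dogs (15–25 kg) anesthetized with pentobarbital (30 mg/kg iv), mounted for isometric tension in physiological saline. Equilibrated 90 min with bath changes every 30 min, rauwolscine (10^-7 M) present throughout. Primed with KCl (100 mM), then phenylephrine (1 µM). Agonist concentration–response curves run at half-log steps, giving EC50 (µM) and Emax as % of phenylephrine maximum; mean ±SD.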
# [3] = biological target: T1, Adrenergic receptor alpha-1 (Rattus norvegicus, UniProt P15823+P23944+P43140); assay: Displacement of [3H]prazosin from rat cortex Alpha-1 adrenergic receptor
# T1 sequence (P15823 whole entry): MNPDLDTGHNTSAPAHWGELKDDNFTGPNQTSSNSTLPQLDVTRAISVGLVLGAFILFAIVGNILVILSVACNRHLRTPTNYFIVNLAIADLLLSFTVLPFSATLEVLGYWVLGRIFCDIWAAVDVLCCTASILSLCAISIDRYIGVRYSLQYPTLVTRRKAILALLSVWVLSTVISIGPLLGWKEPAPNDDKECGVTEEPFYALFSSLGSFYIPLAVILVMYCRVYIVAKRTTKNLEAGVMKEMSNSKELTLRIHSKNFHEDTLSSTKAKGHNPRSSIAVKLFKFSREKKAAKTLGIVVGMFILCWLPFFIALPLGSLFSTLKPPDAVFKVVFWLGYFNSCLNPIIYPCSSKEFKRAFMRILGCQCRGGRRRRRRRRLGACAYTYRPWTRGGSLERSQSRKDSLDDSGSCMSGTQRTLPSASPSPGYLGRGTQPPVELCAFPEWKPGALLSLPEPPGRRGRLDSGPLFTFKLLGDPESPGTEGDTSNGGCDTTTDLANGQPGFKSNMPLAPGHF
# T1 sequence (P23944 whole entry): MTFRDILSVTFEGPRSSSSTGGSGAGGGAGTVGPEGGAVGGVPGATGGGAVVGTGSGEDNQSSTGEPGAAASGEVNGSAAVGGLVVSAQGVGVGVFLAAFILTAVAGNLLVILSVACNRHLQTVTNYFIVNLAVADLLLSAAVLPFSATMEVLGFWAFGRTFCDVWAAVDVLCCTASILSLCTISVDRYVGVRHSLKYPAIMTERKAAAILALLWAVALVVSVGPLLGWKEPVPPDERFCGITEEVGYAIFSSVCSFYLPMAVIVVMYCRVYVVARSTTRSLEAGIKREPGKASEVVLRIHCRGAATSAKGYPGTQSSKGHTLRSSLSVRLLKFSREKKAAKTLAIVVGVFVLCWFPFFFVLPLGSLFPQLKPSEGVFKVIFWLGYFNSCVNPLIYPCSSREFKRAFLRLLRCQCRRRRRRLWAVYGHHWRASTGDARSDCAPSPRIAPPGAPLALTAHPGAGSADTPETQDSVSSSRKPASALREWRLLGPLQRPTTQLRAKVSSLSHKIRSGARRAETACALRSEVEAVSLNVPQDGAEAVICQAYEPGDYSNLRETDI
# T1 sequence (P43140 whole entry): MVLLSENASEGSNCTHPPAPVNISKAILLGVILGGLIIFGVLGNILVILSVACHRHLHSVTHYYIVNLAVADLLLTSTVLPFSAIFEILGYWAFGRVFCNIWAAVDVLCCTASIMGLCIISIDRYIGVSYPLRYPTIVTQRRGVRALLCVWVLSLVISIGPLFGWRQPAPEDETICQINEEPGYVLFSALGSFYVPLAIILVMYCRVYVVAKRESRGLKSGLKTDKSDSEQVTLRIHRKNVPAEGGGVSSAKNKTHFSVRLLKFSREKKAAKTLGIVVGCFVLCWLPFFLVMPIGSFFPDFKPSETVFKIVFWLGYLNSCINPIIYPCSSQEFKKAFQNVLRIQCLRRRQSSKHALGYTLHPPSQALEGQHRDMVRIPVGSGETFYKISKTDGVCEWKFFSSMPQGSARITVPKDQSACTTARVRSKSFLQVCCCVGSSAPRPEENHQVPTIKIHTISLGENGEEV
# Procedure, shortened: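 Rat cortex membranes labelled with [3H]prazosin (0.3 nM), nonspecific binding with prazosin (10 µM). Nine drug concentrations spanning 3 log units, IC50 by log-probit analysis. Ki by Cheng–Prusoff using Kd from Scatchard saturation. At least three independent experiments in duplicate.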
# Canis familiaris [4] = organism: Canis familiaris; assay: Effective concentration for the agonist in the isolated blood vessel using in vitro saphenous vein; format: functional; conditions: Canis lupus familiaris; procedure, shortened: as §1
# [5] = biological target: T2, Adrenergic receptor alpha (Rattus norvegicus) (UniProt P15823+P23944+P43140+P22086+P19328+P22909); assay: Alpha adrenergic activity was evaluated as concentration (iv) which increases the arterial pressure by 20 mmHg in the pithed rat; format: functional, organism-based; conditions: Artery
# Canis familiaris [6] = organism: Canis familiaris; assay: Effective concentration for the agonist in the isolated blood vessel using in vitro femoral artery; format: functional; conditions: Canis lupus familiaris; procedure, shortened: as §1
# [7] = Ratio of C20 obtained in the absence or presence of [C20 (1 mg of yohimbine.) / C20 (control)]; format: functional
# Procedure, shortened: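 Pithed rat arterial pressure assay with tertatolol (100 mg/kg) pretreatment, then yohimbine (1 mg/kg) 10 min later. Cumulative iv agonist doses given at 20 s intervals after a further 10 min, C20 (+20 mmHg dose) obtained. Ratio expressed as C20(yohimbine)/C20(control); 3–6 determinations.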
# [8] = biological target: T2, Adrenergic receptor alpha (Rattus norvegicus); assay: Alpha adrenergic activity was evaluated as maximal pressure response caused by agonist, expressed in mmHg (the maximum obtained with phenylephrine is 150 mmHg).; format: functional
# Canis familiaris [9] = organism: Canis familiaris; assay: Maximal contractile response obtained with the agonist (expressed as a percentage of the maximal contraction to phenylephrine in the dog saphenous vein); format: functional, Canis lupus familiaris; procedure, shortened: as §1
# [10] = biological target: T3, Alpha-2A adrenergic receptor (Homo sapiens, UniProt P08913); assay: Binding affinity towards Alpha-2A adrenergic receptor in human platelets using [3H]RX-821002 as radioligand
# T3 sequence (P08913 whole entry): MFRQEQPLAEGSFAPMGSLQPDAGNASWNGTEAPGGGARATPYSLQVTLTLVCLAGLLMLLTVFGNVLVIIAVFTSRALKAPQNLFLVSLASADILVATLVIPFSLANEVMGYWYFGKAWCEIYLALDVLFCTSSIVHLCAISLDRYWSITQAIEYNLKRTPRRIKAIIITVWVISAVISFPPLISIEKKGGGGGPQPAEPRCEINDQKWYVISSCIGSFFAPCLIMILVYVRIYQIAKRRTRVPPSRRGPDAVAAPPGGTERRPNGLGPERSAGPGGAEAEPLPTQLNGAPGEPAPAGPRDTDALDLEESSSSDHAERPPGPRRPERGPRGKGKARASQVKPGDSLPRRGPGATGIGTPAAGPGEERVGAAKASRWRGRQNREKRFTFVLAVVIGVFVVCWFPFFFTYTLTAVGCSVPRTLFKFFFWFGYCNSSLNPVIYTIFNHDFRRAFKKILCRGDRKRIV
# Procedure, shortened: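 Human platelet membranes with [3H]RX821002 (1.5 nM), nonspecific binding with phentolamine (10 µM). Displacement at nine concentrations spanning 3 orders of magnitude, IC50 by log-probit analysis, converted to Ki using Scatchard Kd. ≥3 independent duplicate experiments.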
# [11] = biological target: T4, Alpha-2B adrenergic receptor (Rattus norvegicus, UniProt P19328); assay: Binding affinity towards Alpha-2B adrenergic receptor in neonatal rat lung using [3H]-RX-821002 as radioligand
# T4 sequence (P19328 whole entry): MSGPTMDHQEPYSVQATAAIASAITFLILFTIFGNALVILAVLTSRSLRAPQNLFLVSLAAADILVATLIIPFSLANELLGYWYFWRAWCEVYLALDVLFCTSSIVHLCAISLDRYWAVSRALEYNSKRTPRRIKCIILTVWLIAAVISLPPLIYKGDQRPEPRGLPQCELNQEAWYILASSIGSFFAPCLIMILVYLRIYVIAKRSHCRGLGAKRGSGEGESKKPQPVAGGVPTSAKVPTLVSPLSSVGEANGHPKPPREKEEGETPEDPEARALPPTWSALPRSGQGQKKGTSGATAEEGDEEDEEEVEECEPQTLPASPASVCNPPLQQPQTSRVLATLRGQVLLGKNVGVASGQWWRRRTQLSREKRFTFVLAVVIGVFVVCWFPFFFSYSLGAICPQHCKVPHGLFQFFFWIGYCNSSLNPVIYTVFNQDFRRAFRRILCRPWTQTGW
# Procedure, shortened: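 Neonatal rat lung membranes with [3H]RX821002 (0.5 nM), nonspecific binding with phentolamine (10 µM). Nine concentrations over 3 log units, IC50 by log-probit, Ki by Cheng–Prusoff with Scatchard-derived Kd. ≥3 independent experiments in duplicate.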
Structure (SMILES),Ratio [1],Emax (Canis familiaris [2]),Ki [3],EC50 (Canis familiaris [4]),C20 [5],EC50 (Canis familiaris [6]),Ratio [7],Max [8],Emax (Canis familiaris [9]),Ki [10],Ki [11]
COc1cccc2c1CCC1(CN=CN1)C2 (configuration not stated),5.4,93,3400 nM,800 nM,0.85 µg/kg,2000 nM,4.7,139 mmHg,101,,
COc1cccc2c1CCC1(CNC=N1)C2 (configuration not stated),,,,,,,,,,12 nM,159 nM
COc1cc(C)cc2c1CCC1(CN=CN1)C2 (configuration not stated),1.6,60,600 nM,3900 nM,10 µg/kg,800 nM,1,136 mmHg,81,,
NC1=NC2(CCc3cccc(Cl)c3C2)CO1 (configuration not stated),2,68,800 nM,14 nM,0.2 µg/kg,360 nM,3,140 mmHg,117,1.6 nM,20 nM
Clc1cc(Cl)c2c(c1)CC1(CC2)CN=CN1 (configuration not stated),9.5,10,700 nM,2000 nM,19 µg/kg,21000 nM,3.1,91 mmHg,45,3 nM,95 nM
COc1ccc(SC)c2c1CC1(CC2)CN=CN1 (configuration not stated),75,96,600 nM,180 nM,0.003 µg/kg,290 nM,45,136 mmHg,98,,
COc1ccc2c(c1)CCC1(CNC=N1)C2 (configuration not stated),,,,,,,,,,87 nM,1200 nM
COc1cccc2c1CC1(CC2)CN=CN1 (configuration not stated),2,97,16000 nM,500 nM,0.64 µg/kg,7200 nM,4.6,139 mmHg,100,,
COc1ccc2c(c1)CC1(CC2)CNC=N1 (configuration not stated),,,,,,,,,,18 nM,193 nM
FC(F)(F)c1ccc(Cl)c(NC2=NCCN2)c1,33,22,65800 nM,5100 nM,10 µg/kg,4700 nM,2.2,73 mmHg,81,1560 nM,179 nM
Fc1cccc2c1CC1(CC2)CN=CN1 (configuration not stated),0.6,75,2500 nM,2300 nM,4.6 µg/kg,57000 nM,1,131 mmHg,99,12 nM,152 nM
COc1ccc(OC)c2c1CCC1(CN=CN1)C2 (configuration not stated),21,77,2000 nM,300 nM,0.05 µg/kg,120 nM,2,128 mmHg,106,,
COc1cccc2c1CC1(CC2)CNC=N1 (configuration not stated),,,,,,,,,,51 nM,99 nM
